From ChEMBL document CHEMBL1154335, “2-(3-Thienyl)-5,6-dihydroxypyrimidine-4-carboxylic acids as inhibitors of HCV NS5B RdRp” (Bioorg Med Chem Lett, 2009)
“And” between values parts separate entries of the source, which are not always exact repeats. Identical values can stand only once.

Assays:
Hepatitis C virus [1] = assay: Inhibition of HCV1b Cdelta55 NS5B polymerase; format: functional, organism-based, Hepatitis C virus subtype 1b
[2] = Inhibition of HCV2b Cdelta21 NS5B polymerase; parameters: species or system Hepatitis C virus subtype 2b
Hepatitis C virus [3] = assay: Inhibition of HCV1b Cdelta21 NS5B polymerase; format: functional, Hepatitis C virus subtype 1b
[4] = Half life in rat plasma at 3 mg/kg, iv; format: ADME, organism-based; parameters: dose 3 mg/kg, route intravenous
Summary of the method: (§1)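 Rat, single intravenous dose of 3 mg/kg; plasma sampled for half-life, volume of distribution and turnover (clearance).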

Hepatitis C virus [5] = assay: Inhibition of HCV2a Cdelta21 NS5B polymerase; format: functional, Hepatitis C virus subtype 2a
Hepatitis C virus [6] = assay: Antiviral activity against Hepatitis C virus subtype 2a infected in human HuH7 cells by replicon assay; format: functional, organism-based, Hepacivirus hominis, genotype 2a, Huh-7
Summary of the method: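 Full-length HCV genotype 2a infectivity assay; EC50 determined.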

[7] = Volume of distribution in rat at 3 mg/kg, iv; format: ADME, organism-based; parameters: dose 3 mg/kg, route intravenous; conditions: in vivo; summary of the method: as §1
[8] = Metabolic stability in rat assessed as compound turnover at 3 mg/kg, iv; format: ADME, organism-based; parameters: dose 3 mg/kg, route intravenous; conditions: in vivo, read-out: Stability; summary of the method: as §1
[9] = Protein binding in rat serum; format: ADME, cell-free; conditions: read-out: PB
Summary of the method: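 Binding to rat serum proteins measured.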

Hepatitis C virus [10] = assay: Antiviral activity against Hepatitis C virus subtype 1b infected in human HuH7 cells by replicon assay; format: functional, organism-based, Hepacivirus hominis; conditions: genotype 1b, Huh-7
[11] = Oral bioavailability in rat at 3 mg/kg; format: ADME, organism-based; conditions: in vivo
Summary of the method: (§2)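 Rat, oral dose of 3 mg/kg; plasma exposure (AUC) measured and oral bioavailability derived.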

[12] = Inhibition of HCV3a Cdelta21 NS5B polymerase; parameters: species or system Hepatitis C virus subtype 3a
Hepatitis C virus [13] = assay: Inhibition of HCV con1 Cdelta55 NS5B polymerase G152E mutant; format: functional, Hepacivirus hominis; conditions: isolate Con1
Summary of the method: (§3)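 IC50 determined on isolated recombinant NS5B polymerase carrying a single P156S or G152E substitution. These substitutions were identified in replicon colonies selected with […]. Wild-type enzyme was run alongside as the reference.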

Hepatitis C virus [14] = assay: Inhibition of wild type HCV con1 Cdelta55 NS5B polymerase; format: functional, Hepacivirus hominis; conditions: isolate Con1
Summary of the method: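 Recombinant NS5B truncated by 55 C-terminal residues (ΔC55), genotype 1b HCV; IC50 determined from enzyme inhibition.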

[15] = AUC in rat plasma at 3 mg/kg, po; format: ADME, organism-based; parameters: dose 3 mg/kg, route oral; summary of the method: as §2
[16] = Bioavailability in intramuscular dosed rat; format: ADME, organism-based; conditions: in vivo, im
Summary of the method: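 Rat, intramuscular administration; plasma exposure measured to derive bioavailability.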

Hepatitis C virus [17] = assay: Inhibition of HCV con1 Cdelta55 NS5B polymerase P156S mutant; format: functional, Hepacivirus hominis; conditions: isolate Con1; summary of the method: as §3
[18] = Hepatitis C virus, genotype 2a, Huh-7

| IC50 (Hepatitis C virus [1]) | EC50 (Hepatitis C virus [10]) | Structure (SMILES) | also measured |
| --- | --- | --- | --- |
| 6150 nM | – | O=C(O)c1nc(-c2ccsc2)nc(O)c1O | – |
| 48 nM | 32000 nM | O=C(Nc1cscc1-c1nc(O)c(O)c(C(=O)O)n1)NS(=O)(=O)c1ccc2ccccc2c1 | – |
| 12 nM | 2400 nM | O=C(Nc1cscc1-c1nc(O)c(O)c(C(=O)O)n1)NS(=O)(=O)c1cccc(Cl)c1Cl | EC50 (Hepatitis C virus [6]; [18]): 4900 nM |
| 426 nM | – | CS(=O)(=O)NC(=O)Nc1cscc1-c1nc(O)c(O)c(C(=O)O)n1 | – |
| 8280 nM | – | CC(C)(C)OC(=O)Nc1cscc1-c1nc(O)c(O)c(C(=O)O)n1 | – |
| 326 nM | – | O=C(Nc1cscc1-c1nc(O)c(O)c(C(=O)O)n1)OCc1ccccc1 | – |
| 343 nM | – | O=C(Nc1sccc1-c1nc(O)c(O)c(C(=O)O)n1)OCc1ccccc1 | – |
| 47 nM | 16000 nM | Cc1ccccc1S(=O)(=O)NC(=O)Nc1cscc1-c1nc(O)c(O)c(C(=O)O)n1 | – |
| 38 nM | 37000 nM | O=C(Nc1cscc1-c1nc(O)c(O)c(C(=O)O)n1)NS(=O)(=O)c1cccc(Br)c1 | – |
| 85 nM | 26000 nM | O=C(Nc1cscc1-c1nc(O)c(O)c(C(=O)O)n1)NS(=O)(=O)c1ccc(Cl)cc1 | – |
| 62 nM | 32000 nM | O=C(Nc1cscc1-c1nc(O)c(O)c(C(=O)O)n1)NS(=O)(=O)c1ccccc1 | – |
| 78 nM | 2600 nM | O=C(Nc1cscc1-c1nc(O)c(O)c(C(=O)O)n1)NS(=O)(=O)c1ccccc1Cl | EC50 (Hepatitis C virus [6]; [18]): 6600 nM |
| 2610 nM | – | O=C(Cc1ccccc1Cl)Nc1cscc1-c1nc(O)c(O)c(C(=O)O)n1 | – |
| 873 nM | – | O=C(NCc1ccccc1)Nc1cscc1-c1nc(O)c(O)c(C(=O)O)n1 | – |
| 258 nM | – | O=C(NCc1ccccc1Cl)Nc1cscc1-c1nc(O)c(O)c(C(=O)O)n1 | – |
| – | – | O=C(NCc1ccccc1Cl)Nc1ccsc1-c1nc(O)c(O)c(C(=O)O)n1 | IC50 (Hepatitis C virus [17]): 170 nM; IC50 (Hepatitis C virus [13]): 800 nM; IC50 (Hepatitis C virus [14]): 180 nM |
| 2600 nM | – | O=C(O)c1nc(-c2cccs2)nc(O)c1O | – |
| – | – | Cn1c(-c2cccs2)nc(C(=O)O)c(O)c1=O | IC50 (Hepatitis C virus [17]): 5600 nM; IC50 (Hepatitis C virus [13]): 3200 nM; IC50 (Hepatitis C virus [14]): 4600 nM |
| 30000 nM | – | O=C(O)c1nc(-c2ccccc2)nc(O)c1O | – |

| Structure (SMILES) | IC50 (Hepatitis C virus [1]) | EC50 (Hepatitis C virus [10]) | also measured |
| --- | --- | --- | --- |
| O=C(Nc1cscc1-c1nc(O)c(O)c(C(=O)O)n1)NS(=O)(=O)c1cccc2ccccc12 | 36 nM | 3600 nM | IC50 [2]: 5.8 nM; IC50 (Hepatitis C virus [3]): 5.6 nM; half-life [4]: 15 h; IC50 (Hepatitis C virus [5]): 2.1 nM; EC50 (Hepatitis C virus [6]; huh-7): 3700 nM and 9600 nM; Vd [7]: 0.1 L/kg; clearance [8]: 0.2 mL/min/kg; fraction unbound [9]: < 0.01; bioavailability [11]: 2%; IC50 [12]: 3.9 nM; IC50 (Hepatitis C virus [13]): 300 nM; IC50 (Hepatitis C virus [14]): 40 nM; AUC [15]: 3.3 µM·h; bioavailability [16]: 89% |
| O=C(Nc1cscc1-c1nc(O)c(O)c(C(=O)O)n1)NS(=O)(=O)c1ccccc1Br | 74 nM | 3400 nM | IC50 (Hepatitis C virus [17]): 70 nM; IC50 (Hepatitis C virus [13]): 400 nM; IC50 (Hepatitis C virus [14]): 60 nM |
